Source: PubChem BioAssay
OX1R antag-1: antagonists of human orexin 1 receptor (OX1R); OX1R-expressing cells, FRET antagonist read-out; inhibition, % at 6.6 µM; actives 1.8% (n = 330,000); AID 485270; in the data active means inhibition mostly above about 38%, no sharp cut-off; inactive means mostly below about 40%;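 further: 0% = agonist challenge alone and 100% = reference antagonist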
Target sequence (O43613 whole entry, looked up): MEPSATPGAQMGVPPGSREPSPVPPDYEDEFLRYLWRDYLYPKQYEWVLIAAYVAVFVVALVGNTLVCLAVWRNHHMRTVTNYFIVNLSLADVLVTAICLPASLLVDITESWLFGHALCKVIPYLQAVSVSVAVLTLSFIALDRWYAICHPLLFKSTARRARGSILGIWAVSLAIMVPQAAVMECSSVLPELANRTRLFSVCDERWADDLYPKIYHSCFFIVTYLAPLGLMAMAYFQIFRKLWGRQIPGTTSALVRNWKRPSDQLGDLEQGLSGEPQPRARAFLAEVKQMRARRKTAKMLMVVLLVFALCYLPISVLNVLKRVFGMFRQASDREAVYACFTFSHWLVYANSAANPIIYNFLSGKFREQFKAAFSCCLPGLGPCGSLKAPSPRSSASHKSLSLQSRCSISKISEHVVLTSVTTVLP
TAAR1 agonist: human TAAR1 agonism. Q96RJ0. CHO RD-HGA16 TAAR1, Fluo-8 calcium fluorescence; vehicle wells 0%, saturating PEA agonist 100%. activation, % at 3 µM. actives 0.99% (n = 360,000);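 active means activation above the mean activation of all test compounds in the run plus 3 SD, cut at about 38% in these data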
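Repeats: no replicates (n 1) | Material: CHO-derived RD-HGA16 cells with stable Gα16 and human TAAR1 | Technique: Kinetic Fluo-8 calcium fluorescence | Schedule: 17-24 h seeding, 75 min 37 °C dye, 30 min RT | Evaluation: % activation from peak over basal fluorescence ratio, DMSO-to-PEA scaled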
TAAR1 antag: human TAAR1 antagonism. actives 1.5% (n = 360,000). AID 624466. inhibition, % at 3 µM. CHO RD-HGA16 TAAR1, Fluo-8 calcium fluorescence, antagonist;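 active means inhibition above a per-plate cutoff, the mean inhibition of test compounds on that plate plus 3 SD, cut at about 49% in these data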;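 further: 0% = DMSO plus EC80 beta-PEA response and 100% = DMSO alone without agonist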
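System: CHO RD-HGA16 cells bearing hTAAR1. Reagent: EC80 β-phenethylamine stimulus. Schedule: seeding 17-24 h prior, 75-min 37 °C, 30-min RT dye loading. Signal: Fluo-8 intracellular calcium dye fluorescence, real-time kinetic reads. Read-out: % inhibition from peak post-agonist over basal fluorescence ratio. Benchmarks: vehicle wells and EC80 agonist wells. Replicates: n of 1.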
OX1R antag-2: human HCRTR1 antagonism; O43613; CHO/OX1R cells, Fluo-8 calcium fluorescence, orexin A; inhibition, % at 5 µM; actives 0.43% (n = 330,000); AID 434989;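 active means inhibition above its plate's threshold, mean inhibition of all tested compounds on the plate plus 3 SD, cut at about 37% in these data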;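 further: 0% = orexin A challenge wells and 100% = SB-334867-A antagonist wells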
CHO parental Ca: counter-screen: ATP calcium response change in parental CHO cells. parental CHO-K1, ATP-induced calcium, Fluo-8 fluorescence. inhibition, % at 5.6 µM. actives 0.63% (n = 330,000). AID 463079;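 active means inhibition above that plate's mean sample inhibition plus 3 SD, cut at about 26% in these data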;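 further: 0% = ATP-challenged DMSO wells and 100% = DMSO wells without ATP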
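material = parental CHO cells | also added = ATP as calcium-mobilizing challenge | dosing = single point at 5.6 µM | detection = intracellular calcium via Fluo-8 no-wash fluorescent dye | read-out = % inhibition | benchmarks = low control ATP plus DMSO, high control DMSO only | repeats = one well per compound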
GPR7 antagonist: human neuropeptides B/W receptor 1 antagonism; GPR7-expressing cells, fluorescence antagonist assay; inhibition, % at 4.4 µM; actives 1.1% (n = 290,000); AID 1861; in the data active means inhibition above about 16%, passing the limit was not always enough;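 further: cells stimulated with the agonist NPW; 0% = agonist with vehicle and 100% = vehicle without agonist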
OX1R Fluo8 conf: OX1R (human) antagonism, confirmed; inhibition, % at 5 µM; actives 38% (n = 1,100); AID 492963; shares compounds with OX1R antag-2; CHO/OX1R cells, orexin A calcium Fluo-8 fluorescence; in the data active means inhibition above about 29%;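 further: 0% = agonist challenge alone and 100% = reference antagonist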
CHO Ca counter: counter-screen: parental CHO calcium response change, triplicate. parental CHO-K1, ATP-induced calcium, Fluo-8 fluorescence. shares compounds with OX1R antag-2. inhibition, % at 5.6 µM. actives 9.3% (n = 1,100);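 active means inhibition above a per-plate limit, the mean inhibition of that plate's test compounds plus 3 SD, cut at about 25% in these data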;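 further: 0% = ATP challenge with DMSO and 100% = DMSO without ATP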
OX1R HTRF confirm: confirmation of human orexin 1 receptor antagonists, HTRF format. OX1R-expressing cells, HTRF antagonist assay. actives 49% (n = 1,800). shares compounds with OX1R antag-1. inhibition, % at 6.6 µM. AID 492964; in the data active means inhibition above about 55%;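 further: CHO cells expressing OX1R stimulated with orexin A at about EC80; 0% = agonist challenge alone and 100% = reference antagonist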
CHO-K1 HTRF: counter-screen for OX1R antagonists: effect in parental CHO-K1 cells | shares compounds with OX1R antag-1 | HTRF counterscreen | inhibition, % at 6.6 µM | actives 48% (n = 1,800) | AID 493232; in the data active means inhibition above about 17%;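 further: 0% = agonist challenge with vehicle and 100% = vehicle alone without agonist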
Starred values were filed as active, the others as inactive. Hits are enriched below; roughly 4.6% of the tested compounds scored in any of these assays.

For CCOC(=O)C1=C[C@@H](C(C)(C)C)N(S(=O)(=O)c2ccc([N+](=O)[O-])cc2)[C@H]1c1ccccc1Cl the results were TAAR1 agonist -1 and TAAR1 antag 2.
O=C1C=CC(=O)N1c1cccc2cccnc12 was read as TAAR1 agonist 0 and TAAR1 antag 7.
`CCNC(=O)NC(=O)C(C)N1C(=O)NC(c2ccccc2)(c2ccccc2)C1=O` (configuration not stated) gave OX1R antag-1 3, TAAR1 agonist 3, TAAR1 antag 4, OX1R antag-2 -21, CHO parental Ca -26 and GPR7 antagonist -17.
Screening COC(=O)CN1C(=O)C2(C(C#N)=C(N)Oc3cc(C)oc(=O)c32)c2ccccc21 (configuration not stated) returned OX1R antag-1 6, TAAR1 agonist 13, TAAR1 antag 2, OX1R antag-2 -6, CHO parental Ca -14 and GPR7 antagonist -2.
`COc1ccccc1NC(=O)[C@@H]1CCCN1S(=O)(=O)c1ccc(Cl)cc1` gave OX1R antag-1 58*, TAAR1 agonist 5, TAAR1 antag -13, OX1R antag-2 48*, CHO parental Ca -11, OX1R Fluo8 conf 52*, CHO Ca counter -27, OX1R HTRF confirm 70* and CHO-K1 HTRF -22.
For CCC(C)NC(=S)N1CCN(C(c2ccccc2)c2ccccc2)CC1 (configuration not stated) the results were OX1R antag-1 10, TAAR1 agonist -1, TAAR1 antag -9, OX1R antag-2 -26, CHO parental Ca -25 and GPR7 antagonist -4.
For c1ccc2c(CSCCc3ccncc3)cccc2c1 the results were OX1R antag-1 28, TAAR1 agonist 19, TAAR1 antag 24, OX1R antag-2 -30, CHO parental Ca -20 and GPR7 antagonist -8.
Cc1c(Cl)cccc1NC(=S)N1CCCN(Cc2ccccc2F)C1 was read as OX1R antag-1 3, TAAR1 agonist 12, TAAR1 antag 9, OX1R antag-2 25, CHO parental Ca 16 and GPR7 antagonist -6.
For COc1ccc(OC)c(S(=O)(=O)NCC(c2ccco2)N2CCc3ccccc32)c1 (configuration not stated) the results were OX1R antag-1 90*, TAAR1 agonist 4, TAAR1 antag 2, OX1R antag-2 74*, CHO parental Ca -9, OX1R Fluo8 conf 79*, CHO Ca counter -8, OX1R HTRF confirm 89* and CHO-K1 HTRF 4.
Screening Cc1cc(C)cc(CSCC(=O)N/N=C/c2ccc(OCC(=O)NCc3ccco3)cc2)c1 returned OX1R antag-1 58*, OX1R antag-2 50*, CHO parental Ca -20, GPR7 antagonist 2, OX1R Fluo8 conf 32*, CHO Ca counter -2, OX1R HTRF confirm 54 and CHO-K1 HTRF 7.
Screening Cc1cccc(NC(=O)/C(C#N)=C\c2cn(CC(=O)O)c3ccccc23)c1 returned OX1R antag-1 83*, TAAR1 agonist 4, TAAR1 antag 12, OX1R antag-2 43, CHO parental Ca -14, GPR7 antagonist -10, OX1R Fluo8 conf 37*, CHO Ca counter 3, OX1R HTRF confirm 78* and CHO-K1 HTRF 4.
`C=CCn1c(SCc2ccc(C(=O)Nc3nccs3)cc2)nnc1-c1ccc(C)c(Cl)c1` gave OX1R antag-1 79*, TAAR1 agonist 8, TAAR1 antag 65*, OX1R antag-2 70*, CHO parental Ca 3, GPR7 antagonist -8, OX1R Fluo8 conf 69*, CHO Ca counter 18, OX1R HTRF confirm 82* and CHO-K1 HTRF 1.
Brc1cccc(OCCN2CCCCC2)c1 was read as OX1R antag-1 10, TAAR1 agonist 2, TAAR1 antag -24, OX1R antag-2 -10, CHO parental Ca -4 and GPR7 antagonist -5.
For O=C(Nc1ccccc1)[C@@H]1CCCN1S(=O)(=O)c1ccc(Cl)cc1 the results were OX1R antag-1 62*, TAAR1 agonist 3, TAAR1 antag -13, OX1R antag-2 45*, CHO parental Ca -15, OX1R Fluo8 conf 39*, CHO Ca counter -12, OX1R HTRF confirm 78* and CHO-K1 HTRF 8.
`CCCCn1c(SCC(=O)Nc2nnc(C)s2)nnc1-c1ccncc1` gave OX1R antag-1 10, TAAR1 agonist 10, TAAR1 antag -13, OX1R antag-2 -19, CHO parental Ca -12 and GPR7 antagonist -9.
NC(=O)c1c(NC(=O)c2ccccc2Cl)sc2c1CCC2 was read as OX1R antag-1 34, TAAR1 agonist -1, TAAR1 antag -13, OX1R antag-2 -7, CHO parental Ca -17 and GPR7 antagonist -6.
For CN1CCC/C1=C/C=C1\SC(=S)NC1=O the results were OX1R antag-1 80*, TAAR1 agonist 17, TAAR1 antag -4, OX1R antag-2 47, CHO parental Ca 32, GPR7 antagonist -2, OX1R Fluo8 conf 33*, CHO Ca counter 32*, OX1R HTRF confirm 55 and CHO-K1 HTRF 98*.
For COc1ccc(NC(=O)c2cc([N+](=O)[O-])ccc2O)cc1 the results were OX1R antag-1 70*, TAAR1 agonist 8, TAAR1 antag -3, OX1R antag-2 33, CHO parental Ca 15, GPR7 antagonist -17, OX1R Fluo8 conf 14, CHO Ca counter 0, OX1R HTRF confirm 27 and CHO-K1 HTRF 7.
`COc1ccc(-c2ncn(CCc3ccccc3OC)c2C(C)C)cc1` gave TAAR1 agonist 15 and TAAR1 antag -1.
Screening Cn1c2ccccc2c(=O)c2cc(C#Cc3cccc(N)c3)ccc21 returned OX1R antag-1 92*, OX1R antag-2 55*, CHO parental Ca -11, OX1R Fluo8 conf 40*, CHO Ca counter 6, OX1R HTRF confirm 88* and CHO-K1 HTRF 13.
